Results as given in ChEMBL document CHEMBL4038267, “Antiproliferative Activity of Natural Taiwaniaquinoids and Related Compounds” (J Nat Prod, 2017).

Legend:
Format in all cases: functional, cell-based
[1] = tested on: T84; experiment: Antiproliferative activity against human T84 cells after 3 days by sulforhodamine B assay; settings: T84, 72 h
Procedure, shortened: (§1)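 Cells from a university core cell-culture facility, grown in DMEM with 10% heat-inactivated FBS, penicillin-streptomycin and 2 mM L-glutamine at 37 °C, 5% CO2, 90% humidity. Seeded at 1 × 10^4 cells/cm2 in quadruplicate, treated after 24 h with increasing concentrations. Fixed in cold 10% TCA, stained with 0.4% sulforhodamine in 1% HOAc, solubilized in 10 mM Tris pH 10.5, OD 492 nm. IC50 by linear interpolation of semilog curves; mean ± SEM, four determinations.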

[2] = tested on: MCF7; experiment: Antiproliferative activity against human MCF7 cells after 3 days by sulforhodamine B assay; settings: MCF7, 72 h; procedure, shortened: as §1
[3] = tested on: A549; experiment: Antiproliferative activity against human A549 cells after 3 days by sulforhodamine B assay; settings: A549, 72 h; procedure, shortened: as §1

Row | SMILES | IC50 [1] [µM] | IC50 [2] [µM] | IC50 [3] [µM]
1 | CC(=O)OC[C@H]1C2=C(C(=O)C(Br)=C(C(C)C)C2=O)[C@@]2(C)CCC[C@@](C)(COC(C)=O)[C@H]12 | 1.6 | 1.8 | 1.1
2 | CC(C)C1=C(O)C(=O)C2=C(C1=O)[C@H](CO)[C@H]1C(C)(C)CCC[C@]21C | 35.3 | 39.9 | 43.6
3 | CC(=O)OC[C@H]1C2=C(C(=O)C=C(C(C)C)C2=O)[C@@]2(C)CCCC(C)(C)[C@H]12 | 28.8 | 13.6 | 21.1
4 | COC(=O)[C@]1(C)CCC[C@]2(C)C3=C(C(=O)C(C(C)C)=C(OC)C3=O)[C@H](CO)[C@@H]12 | 31.4 | 10 | 22.9
5 | C=C1C2=C(C(=O)C(OC)=C(C(C)C)C2=O)[C@@]2(C)CCCC(C)(C)C12O (some centres undefined) | 24.9 | 12.6 | 23.8
6 | CC(C)C1=C(Br)C(=O)C2=C(C[C@H]3C(C)(C)CCC[C@]23C)C1=O | 3.2 | 2.2 | 11.8
7 | C=C1C2=C(C(=O)C(OC)=C(C(C)C)C2=O)[C@@]2(C)CCC[C@@](C)(C(=O)OC)[C@H]12 | 15.7 | 17 | 19.7
8 | CC(C)C1=C(O)C(=O)[C@]23O[C@@]2(C1=O)[C@H](CO)[C@H]1C(C)(C)CCC[C@@]13C | 17.1 | 17.1 | 19.2
9 | CC(C)C1=C(Br)C(=O)C2=C(C=C3C(C)(C)CCC[C@@]32C)C1=O | 6.2 | 3.2 | 22.1
10 | COC(=O)[C@]1(C)CCC[C@]2(C)C3=C(C(=O)C(C(C)C)=C(O)C3=O)[C@H](CO)[C@@H]12 | 23.2 | 32.1 | 8.6
11 | CC(=O)OC[C@H]1c2c(O)c(C(C)C)cc(O)c2[C@@]2(C)CCCC(C)(C)[C@H]12 | 25 | 36.1 | 19.4
12 | CC(C)C1=CC(=O)C2=C(C=C3C(C)(C)CCC[C@@]32C)C1=O | 8.6 | 7.1 | 15
13 | CC(C)C1=CC(=O)C2=C(C1=O)[C@H](CO)[C@H]1C(C)(C)CCC[C@]21C | 18 | 15.7 | 12.5
14 | COC(=O)[C@]1(C)CCC[C@]2(C)C3=C(C(=O)C(C(C)C)=C(OC)C3=O)[C@H](C=O)[C@@H]12 | 12.8 | 11.4 | 12.1
15 | CC(=O)OC[C@H]1C2=C(C(=O)C(Br)=C(C(C)C)C2=O)[C@@]2(C)CCCC(C)(C)[C@H]12 | 29.5 | 4 | 29.7
16 | C=C1C2=C(C(=O)C(OC)=C(C(C)C)C2=O)[C@@]2(C)CCCC(C)(C)[C@H]12 | 32.3 | 12.4 | 30.9
17 | COC(=O)[C@]1(C)CCC[C@]2(C)C3=C(C(=O)C(C(C)C)=C(Br)C3=O)[C@H](COC(C)=O)[C@@H]12 | 2.9 | 2.4 | 2.4
18 | C=C1[C@H]2C(C)(C)CCC[C@]2(C)C2(O)C(=O)C(OC)=C(C(C)C)C(=O)C12O (some centres undefined) | 36.3 | 36.4 | 27.2
19 | C=C1C2=C(C(=O)C(Br)=C(C(C)C)C2=O)[C@@]2(C)CCCC(C)(C)[C@H]12 | 9.6 | 1.3 | 
20 | CC(C)C1=CC(=O)C2=C(C[C@H]3C(C)(C)CCC[C@]23C)C1=O | 6 | 16.1 | 30.3
21 | C=C1C2=C(C(=O)C(Br)=C(C(C)C)C2=O)[C@@]2(C)CCCC(C)(C)C12O (some centres undefined) | 5.2 | 1 | 1.5
22 | CC(C)C1=C(Br)C(=O)C2=C(C1=O)[C@H](CO)[C@H]1C(C)(C)CCC[C@]21C | 6.7 | 2.1 | 12.2
23 | COC1=C(C(C)C)C(=O)C2=C(C1=O)[C@@]1(C)CCCC(C)(C)[C@@H]1C2 [TAIWANIAQUINONE G] | 14.1 | 16.8 | 30.5
24 | COC1=C(C(C)C)C(=O)C2=C(C1=O)[C@@]1(C)CCCC(C)(C)[C@@H]1[C@H]2C=O [TAIWANIAQUINONE] | 11.9 | 15.4 | 10.1
25 | CC(C)C1=C(O)C(=O)C2=C(C1=O)[C@H](C=O)[C@H]1C(C)(C)CCC[C@]21C [TAIWANIQUINONE A] | 30.9 | 28.6 | 25.1
